Reference: ChEMBL document CHEMBL1629713, “Discovery of benzoylisoindolines as a novel class of potent, selective and orally active GlyT1 inhibitors” (Bioorg Med Chem Lett, 2010)
Converted amounts (≈) assume the structure as drawn.

How the values were obtained:
[1] = Aqueous solubility of the compound by lyophilisate solubility assay; format: physicochemical; settings: buffer
Outline: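 LYSA: compound in DMSO solution lyophilized, then dissolved in 0.05 M phosphate buffer pH 6.5, stirred 1 h and shaken 2 h; solubility in µg/ml.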

[2] = target: T1, Sodium- and chloride-dependent glycine transporter 1 (Homo sapiens, UniProt P48067); test: Inhibition of human GlyT1 expressed in CHO cells assessed as inhibition of [3H]glycine uptake by liquid scintillation counting; format: cell-based
T1 sequence (P48067 whole entry): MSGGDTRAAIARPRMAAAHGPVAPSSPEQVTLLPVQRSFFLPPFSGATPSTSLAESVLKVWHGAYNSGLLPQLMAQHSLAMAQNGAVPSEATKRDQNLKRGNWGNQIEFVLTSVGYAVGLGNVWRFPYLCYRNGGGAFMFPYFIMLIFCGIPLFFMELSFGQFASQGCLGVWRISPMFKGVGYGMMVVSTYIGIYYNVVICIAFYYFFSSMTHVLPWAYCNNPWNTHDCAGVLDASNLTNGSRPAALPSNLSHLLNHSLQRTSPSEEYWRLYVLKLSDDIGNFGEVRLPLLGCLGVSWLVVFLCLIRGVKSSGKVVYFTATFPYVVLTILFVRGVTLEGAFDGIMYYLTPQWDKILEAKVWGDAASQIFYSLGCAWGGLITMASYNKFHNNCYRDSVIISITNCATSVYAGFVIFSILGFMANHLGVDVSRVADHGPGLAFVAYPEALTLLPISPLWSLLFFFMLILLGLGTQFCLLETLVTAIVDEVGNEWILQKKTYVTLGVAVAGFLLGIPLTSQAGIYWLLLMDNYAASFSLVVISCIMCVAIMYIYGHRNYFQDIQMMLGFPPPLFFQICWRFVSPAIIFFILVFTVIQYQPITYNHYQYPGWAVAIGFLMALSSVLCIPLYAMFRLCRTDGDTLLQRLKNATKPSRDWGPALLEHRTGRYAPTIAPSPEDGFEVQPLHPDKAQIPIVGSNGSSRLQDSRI
Outline: (§1)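 [3H]-glycine uptake inhibition in cells transfected with human GlyT1 or human GlyT2 cDNA. EC50 values averaged from at least two independent experiments.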

[3] = target: T2, Sodium- and chloride-dependent glycine transporter 2 (Homo sapiens, UniProt Q9Y345); test: Inhibition of human GlyT2 expressed in CHO cells assessed as inhibition of [3H]glycine uptake by liquid scintillation counting; format: cell-based; outline: as §1
T2 sequence (Q9Y345 whole entry): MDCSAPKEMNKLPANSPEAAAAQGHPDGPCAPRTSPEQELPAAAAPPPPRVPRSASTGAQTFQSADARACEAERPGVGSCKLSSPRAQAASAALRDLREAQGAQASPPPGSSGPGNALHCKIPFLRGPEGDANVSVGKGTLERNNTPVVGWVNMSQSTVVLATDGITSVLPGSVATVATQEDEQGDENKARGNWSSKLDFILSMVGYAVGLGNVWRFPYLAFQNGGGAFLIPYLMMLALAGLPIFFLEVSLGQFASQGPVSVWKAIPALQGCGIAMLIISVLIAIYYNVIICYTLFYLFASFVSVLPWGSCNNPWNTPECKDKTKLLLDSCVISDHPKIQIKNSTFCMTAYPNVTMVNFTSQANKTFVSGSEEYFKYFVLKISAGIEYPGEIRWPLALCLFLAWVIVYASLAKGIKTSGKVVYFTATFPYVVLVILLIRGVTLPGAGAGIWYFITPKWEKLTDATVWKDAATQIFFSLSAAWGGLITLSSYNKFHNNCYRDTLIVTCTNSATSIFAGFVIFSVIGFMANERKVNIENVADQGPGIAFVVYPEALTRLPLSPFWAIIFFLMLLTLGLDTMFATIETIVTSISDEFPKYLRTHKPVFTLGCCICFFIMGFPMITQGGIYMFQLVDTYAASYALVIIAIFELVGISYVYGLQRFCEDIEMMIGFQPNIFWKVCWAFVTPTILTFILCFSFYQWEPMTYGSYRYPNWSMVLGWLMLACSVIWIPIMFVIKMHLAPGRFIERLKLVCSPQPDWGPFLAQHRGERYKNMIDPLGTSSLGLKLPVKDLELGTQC

[4] = Permeability of the compound by PAMPA; format: ADME; settings: read-out: permeability
Outline: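 PAMPA: permeation constant Pe (10^-6 cm/s) measured through artificial membranes.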

[5] = target: hERG (KCNH2) (Homo sapiens, UniProt Q12809); test: Inhibition of human ERG at 10 uM by patch clamp assay
Chain of hERG (KCNH2) (Q12809 whole entry): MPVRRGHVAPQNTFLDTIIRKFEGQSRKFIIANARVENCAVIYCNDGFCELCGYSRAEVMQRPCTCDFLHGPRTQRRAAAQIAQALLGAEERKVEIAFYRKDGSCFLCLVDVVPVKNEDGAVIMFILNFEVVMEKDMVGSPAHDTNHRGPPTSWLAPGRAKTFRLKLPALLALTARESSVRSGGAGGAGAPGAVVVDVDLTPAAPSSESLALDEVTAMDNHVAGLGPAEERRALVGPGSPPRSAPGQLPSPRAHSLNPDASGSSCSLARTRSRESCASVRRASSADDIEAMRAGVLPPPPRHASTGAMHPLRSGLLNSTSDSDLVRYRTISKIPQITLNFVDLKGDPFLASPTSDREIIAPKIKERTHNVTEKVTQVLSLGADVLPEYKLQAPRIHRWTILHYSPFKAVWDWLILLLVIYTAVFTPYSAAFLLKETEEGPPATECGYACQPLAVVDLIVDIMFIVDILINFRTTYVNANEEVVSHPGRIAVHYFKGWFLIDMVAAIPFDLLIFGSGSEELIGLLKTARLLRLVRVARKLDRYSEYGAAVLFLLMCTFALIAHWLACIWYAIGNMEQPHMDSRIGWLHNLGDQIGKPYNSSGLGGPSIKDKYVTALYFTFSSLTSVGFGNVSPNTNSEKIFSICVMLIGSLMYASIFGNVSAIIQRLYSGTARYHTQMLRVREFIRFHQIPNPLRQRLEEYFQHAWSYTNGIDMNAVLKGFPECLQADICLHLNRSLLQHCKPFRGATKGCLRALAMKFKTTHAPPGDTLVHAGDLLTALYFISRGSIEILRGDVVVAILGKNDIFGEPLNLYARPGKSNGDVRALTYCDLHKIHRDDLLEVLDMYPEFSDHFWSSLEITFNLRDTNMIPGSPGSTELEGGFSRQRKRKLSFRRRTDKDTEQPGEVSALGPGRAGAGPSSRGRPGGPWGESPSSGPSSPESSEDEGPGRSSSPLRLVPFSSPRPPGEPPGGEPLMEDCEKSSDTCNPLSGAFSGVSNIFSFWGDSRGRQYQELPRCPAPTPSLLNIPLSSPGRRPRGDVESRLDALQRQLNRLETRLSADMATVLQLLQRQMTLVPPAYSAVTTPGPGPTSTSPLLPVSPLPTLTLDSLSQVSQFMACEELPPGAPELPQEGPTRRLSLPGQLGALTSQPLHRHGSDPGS
Outline: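 hERG block measured by patch clamp at 10 µM; values averaged from at least two independent experiments.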

[6] = tested on: Mus musculus; test: Antipsychotic activity in po dosed mouse assessed as inhibition of L-687414-induced hyperlocomotion after 60 mins; format: functional; settings: 1 h, read-out: ID50 (the source's name)
Outline: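 Mice given compound orally, n = 8 per group; hyperlocomotion induced by L-687,414. Horizontal activity counts recorded over a 60-min period and reported as group means. ID50 (mg/kg) derived from dose-dependent inhibition of the L-687,414-induced response.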

[7] = Clearance in rat; format: ADME, organism-based; settings: in vivo
[8] = Volume of distribution in rat; format: ADME, organism-based; settings: in vivo
[9] = Ratio of drug level in brain to plasma in rat; format: ADME; settings: read-out: BPR
[10] = Oral bioavailability in rat; format: ADME, organism-based; settings: in vivo

| Structure (SMILES) | solubility [1] | EC50 [2] | EC50 [3] | Papp [4] | clearance [7] | Vd [8] | Kp [9] | bioavailability [10] | inhibition at 10 µM [5] | ED50 [6] |
| --- | --- | --- | --- | --- | --- | --- | --- | --- | --- | --- |
| C[C@H](Oc1ccc(S(C)(=O)=O)cc1C(=O)N1Cc2ccccc2C1)C(F)(F)F | < 1 µg/mL | 2540 nM | > 30000 nM | 0.8 ×10⁻⁶ cm/s |  |  |  |  |  |  |
| C[C@H](Oc1ccc(S(C)(=O)=O)cc1C(=O)N1Cc2ccc(C(F)(F)F)nc2C1)C(F)(F)F | 429 µg/mL (≈ 889 µM) | 250 nM | > 30000 nM | 5.5 ×10⁻⁶ cm/s |  |  |  |  |  |  |
| COc1cccc2c1CN(C(=O)c1cc(S(C)(=O)=O)ccc1O[C@@H](C)C(F)(F)F)C2 | 85 µg/mL (≈ 192 µM) | 1940 nM | > 30000 nM | 4.8 ×10⁻⁶ cm/s |  |  |  |  |  |  |
| C[C@H](Oc1ccc(S(C)(=O)=O)cc1C(=O)N1Cc2ccc(C3CCCCO3)cc2C1)C(F)(F)F (stereo not given in full) | < 1 µg/mL | 205 nM | > 30000 nM | 0.9 ×10⁻⁶ cm/s |  |  |  |  |  |  |
| C[C@H](Oc1ccc(S(C)(=O)=O)cc1C(=O)N1Cc2ccc(N3CCN(C)CC3)cc2C1)C(F)(F)F | 490 µg/mL (≈ 958 µM) | 2080 nM | > 30000 nM | 1.5 ×10⁻⁶ cm/s |  |  |  |  |  |  |
| C[C@H](Oc1ccc(S(C)(=O)=O)cc1C(=O)N1Cc2cccc(C#N)c2C1)C(F)(F)F | 259 µg/mL (≈ 591 µM) | 770 nM | > 30000 nM | 0.8 ×10⁻⁶ cm/s |  |  |  |  |  |  |
| CS(=O)(=O)c1ccc(N2CCOCC2)c(C(=O)N2Cc3cc(C(F)(F)F)cnc3C2)c1 | 495 µg/mL (≈ 1090 µM) | 3000 nM | > 30000 nM | 0.9 ×10⁻⁶ cm/s |  |  |  |  |  |  |
| C[C@H](Oc1ccc(S(C)(=O)=O)cc1C(=O)N1Cc2ccc(N3CCOCC3)cc2C1)C(F)(F)F | 355 µg/mL (≈ 712 µM) | 275 nM | > 30000 nM | 4.3 ×10⁻⁶ cm/s |  |  |  |  |  |  |
| CS(=O)(=O)c1ccc(OCc2ccccc2)c(C(=O)N2Cc3cc(C(F)(F)F)cnc3C2)c1 | 72 µg/mL (≈ 151 µM) | 805 nM | > 30000 nM | 0.8 ×10⁻⁶ cm/s |  |  |  |  |  |  |
| Cc1cccc2c1CN(C(=O)c1cc(S(C)(=O)=O)ccc1O[C@@H](C)C(F)(F)F)C2 | 73 µg/mL (≈ 171 µM) | 3360 nM | > 30000 nM | 4.2 ×10⁻⁶ cm/s |  |  |  |  |  |  |
| COc1ccc2c(c1)CN(C(=O)c1cc(S(C)(=O)=O)ccc1O[C@@H](C)C(F)(F)F)C2 | 46 µg/mL (≈ 104 µM) | 180 nM | > 30000 nM | 2.7 ×10⁻⁶ cm/s |  |  |  |  |  |  |

More lines, main results first:

| solubility [1] | EC50 [2] | EC50 [3] | Papp [4] | clearance [7] | Vd [8] | Kp [9] | bioavailability [10] | Structure (SMILES) | inhibition at 10 µM [5] | ED50 [6] |
| --- | --- | --- | --- | --- | --- | --- | --- | --- | --- | --- |
| 114 µg/mL (≈ 266 µM) | 70 nM | > 30000 nM | 4.1 ×10⁻⁶ cm/s |  |  |  |  | CC(C)Oc1ccc(S(C)(=O)=O)cc1C(=O)N1Cc2cc(C(F)(F)F)cnc2C1 | 10% | 1 mg/kg |
| 30 µg/mL (≈ 61.2 µM) | 84 nM | > 30000 nM | 0.8 ×10⁻⁶ cm/s |  |  |  |  | C[C@H](Oc1ccc(S(C)(=O)=O)cc1C(=O)N1Cc2ccc(-c3ccccn3)cc2C1)C(F)(F)F |  |  |
| < 1 µg/mL | 180 nM | 14300 nM | 0.8 ×10⁻⁶ cm/s |  |  |  |  | C[C@H](Oc1ccc(S(C)(=O)=O)cc1C(=O)N1Cc2ccc(N3CCCC3)cc2C1)C(F)(F)F |  |  |
| 513 µg/mL (≈ 1060 µM) | 111 nM | > 30000 nM | 4.3 ×10⁻⁶ cm/s |  |  |  |  | CS(=O)(=O)c1ccc(OCCC(F)(F)F)c(C(=O)N2Cc3cc(C(F)(F)F)cnc3C2)c1 |  | 3 mg/kg |
| 334 µg/mL (≈ 671 µM) | 137 nM | > 30000 nM | 4.1 ×10⁻⁶ cm/s |  |  |  |  | CS(=O)(=O)c1ccc(OCCC(F)(F)F)c(C(=O)N2Cc3ccc(C4CCOCC4)cc3C2)c1 |  |  |
| 4 µg/mL (≈ 8.17 µM) | 13 nM | 12000 nM | 2.6 ×10⁻⁶ cm/s |  |  |  |  | C[C@H](Oc1ccc(S(C)(=O)=O)cc1C(=O)N1Cc2ccc(-c3ccccc3)cc2C1)C(F)(F)F | 67% | 6 mg/kg |
| 470 µg/mL (≈ 974 µM) | 132 nM | > 30000 nM | 3.9 ×10⁻⁶ cm/s |  |  |  |  | C[C@H](Oc1ccc(S(C)(=O)=O)cc1C(=O)N1Cc2cnc(C(F)(F)F)cc2C1)C(F)(F)F |  |  |
| 42 µg/mL (≈ 87.1 µM) | 30 nM | > 30000 nM | 6.4 ×10⁻⁶ cm/s |  |  |  |  | CS(=O)(=O)c1ccc(-c2ccc(F)c(F)c2)c(C(=O)N2Cc3cc(C(F)(F)F)cnc3C2)c1 | 38% | 1 mg/kg |
| 1 µg/mL (≈ 2.08 µM) | 21 nM | > 30000 nM | 0.7 ×10⁻⁶ cm/s | 1.7 mL/min/kg | 2.9 L/kg | 1 | 23% | C[C@H](Oc1ccc(S(C)(=O)=O)cc1C(=O)N1Cc2ccc(C(F)(F)F)cc2C1)C(F)(F)F | 59% | 2 mg/kg |
| 15 µg/mL (≈ 31.3 µM) | 16 nM | > 30000 nM | 1.4 ×10⁻⁶ cm/s |  |  |  |  | CS(=O)(=O)c1ccc(-c2ccc(F)cc2)c(C(=O)N2Cc3ccc(C4CCOCC4)cc3C2)c1 | 36% | 0.3 mg/kg |
| 445 µg/mL (≈ 1010 µM) | 30 nM | > 30000 nM | 5.5 ×10⁻⁶ cm/s |  |  |  |  | CC(C)COc1ccc(S(C)(=O)=O)cc1C(=O)N1Cc2cc(C(F)(F)F)cnc2C1 | 37% |  |
| 25 µg/mL (≈ 51 µM) | 17 nM | > 30000 nM | 4.2 ×10⁻⁶ cm/s |  |  |  |  | C[C@H](Oc1ccc(S(C)(=O)=O)cc1C(=O)N1Cc2ccc(-c3ccncc3)cc2C1)C(F)(F)F | 58% | 3 mg/kg |
